Measurements as given in ChEMBL document CHEMBL1149320, “New class of corticotropin-releasing factor (CRF) antagonists: small peptides having high binding affinity for CRF receptor” (J Med Chem, 2004).
pKi: −log10 of the molar value. Bridge positions count the residues as written; N and C are the ends. Square brackets hold non-standard residues; d marks the D form. Peptide text beside a SMILES is read from it. ξ: configuration not given here. Cha = N[C@@H](CC1CCCCC1)C(=O)O; ξR = N=C(N)NCCCC(N)C(=O)O; Nle = CCCC[C@H](N)C(=O)O

Target: T1, Corticotropin-releasing factor receptor 1 (Homo sapiens, UniProt P34998)
T1 sequence (P34998 whole entry): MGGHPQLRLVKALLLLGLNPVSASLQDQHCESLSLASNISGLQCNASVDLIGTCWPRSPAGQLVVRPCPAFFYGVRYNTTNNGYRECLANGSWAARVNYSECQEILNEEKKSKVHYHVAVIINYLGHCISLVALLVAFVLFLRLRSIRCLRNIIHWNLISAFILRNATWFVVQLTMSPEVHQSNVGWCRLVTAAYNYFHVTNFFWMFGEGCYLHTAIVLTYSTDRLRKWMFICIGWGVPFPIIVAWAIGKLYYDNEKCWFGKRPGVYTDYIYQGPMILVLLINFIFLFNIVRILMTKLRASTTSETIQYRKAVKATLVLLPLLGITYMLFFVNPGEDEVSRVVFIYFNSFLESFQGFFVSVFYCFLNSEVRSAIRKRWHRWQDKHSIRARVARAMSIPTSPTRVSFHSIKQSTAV
Assay: Binding affinity at human CRF1 receptor (CRFR1) on HeLA cell membranes.
Type: cell-based
Details: not given
In short: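 Membranes from HeLa cells transfected with a plasmid encoding human CRFR1, precoupled to WGA scintillation proximity beads. Bead-bound radioactivity counted by scintillation. Ki reported; curves from three determinations, each in duplicate.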

| SMILES | pKi |
| --- | --- |
| CCCC[C@H](NC(=O)[C@H](CC(C)C)NC(=O)[C@H](CCCCN)NC(=O)[C@H](CCCN=C(N)N)NC(=O)[C@H](CC(N)=O)NC(=O)[C@@H]1CCCCNC(=O)CC[C@H](NC(C)=O)C(=O)N[C@@H](CC(=O)O)C(=O)N[C@@H](Cc2c[nH]cn2)C(=O)N1)C(=O)N[C@@H](CCC(=O)O)C(=O)N[C@H](C(=O)N[C@H](C(N)=O)[C@@H](C)CC)[C@@H](C)CC (Ac-EDHKNRKL[Nle]EII-NH2; lactam 1-4) | < 6.00 |
| CCCC[C@H](NC(=O)[C@H](CC(C)C)NC(=O)[C@H](CCCCN)NC(=O)[C@H](CCCN=C(N)N)NC(=O)[C@H](CCC(N)=O)NC(=O)[C@@H]1CCCCNC(=O)CC[C@H](NC(C)=O)C(=O)N[C@@H](C)C(=O)N[C@@H](Cc2c[nH]cn2)C(=O)N1)C(=O)N[C@@H](CCC(=O)O)C(=O)N[C@H](C(=O)N[C@H](C(N)=O)[C@@H](C)CC)[C@@H](C)CC (Ac-EAHKQRKL[Nle]EII-NH2; lactam 1-4) | < 6.00 |
| CCCC[C@H](NC(=O)[C@H](CC(C)C)NC(=O)[C@H](CCCCN)NC(=O)[C@H](CCCN=C(N)N)NC(=O)[C@H](CC(C)C)NC(=O)[C@@H]1CCCCNC(=O)CC[C@H](NC(C)=O)C(=O)N[C@@H](C)C(=O)N[C@@H](Cc2c[nH]cn2)C(=O)N1)C(=O)N[C@@H](CCC(=O)O)C(=O)N[C@H](C(=O)N[C@H](C(N)=O)[C@@H](C)CC)[C@@H](C)CC (Ac-EAHKLRKL[Nle]EII-NH2; lactam 1-4) | < 6.00 |
| CCCC[C@H](NC(=O)[C@H](CC(C)C)NC(=O)[C@H](CCCCN)NC(=O)[C@H](CCCN=C(N)N)NC(=O)[C@H](CC(=O)O)NC(=O)[C@@H]1CCCCNC(=O)CC[C@H](NC(C)=O)C(=O)N[C@@H](C)C(=O)N[C@@H](Cc2c[nH]cn2)C(=O)N1)C(=O)N[C@@H](CCC(=O)O)C(=O)N[C@H](C(=O)N[C@H](C(N)=O)[C@@H](C)CC)[C@@H](C)CC (Ac-EAHKDRKL[Nle]EII-NH2; lactam 1-4) | < 6.00 |

Same assay, conditions: hela

| SMILES | pKi |
| --- | --- |
| CCCC[C@H](NC(=O)[C@H](CC(C)C)NC(=O)[C@H](CCCCN)NC(=O)C(CCCN=C(N)N)NC(=O)[C@H](CC(N)=O)NC(=O)[C@@H]1CCCCNC(=O)CC[C@H](NC(C)=O)C(=O)N[C@@H](C)C(=O)N[C@@H](CCCCN)C(=O)N1)C(=O)N[C@@H](CCC(=O)O)C(=O)N[C@H](C(=O)N[C@H](C(N)=O)[C@@H](C)CC)[C@@H](C)CC (some centres undefined) (Ac-EAKKN[ξR]KL[Nle]EII-NH2; lactam 1-4) | 7.35 |
| CCCC[C@H](NC(=O)[C@H](CC(C)C)NC(=O)[C@H](CCCCN)NC(=O)[C@H](CCCNC(=N)N)NC(=O)[C@H](CC(C)C)NC(=O)[C@@H]1CCCCNC(=O)CC[C@H](NC(C)=O)C(=O)N[C@@H](C)C(=O)N[C@@H](CC(C)C)C(=O)N1)C(=O)N[C@@H](CCC(=O)O)C(=O)N[C@H](C(=O)N[C@H](C(N)=O)[C@@H](C)CC)[C@@H](C)CC (Ac-EALKLRKL[Nle]EII-NH2; lactam 1-4) | 7.31 |
| CC[C@H](C)[C@H](NC(=O)[C@@H](NC(=O)[C@H](CC(=O)O)NC(=O)[C@H](CC1CCCCC1)NC(=O)[C@H](CC(C)C)NC(=O)[C@H](CCCCN)NC(=O)[C@H](CCCNC(=N)N)NC(=O)[C@H](CC(N)=O)NC(=O)[C@@H]1CCCCNC(=O)CC[C@H](NC(C)=O)C(=O)N[C@@H](C)C(=O)N[C@@H](CCC(=O)O)C(=O)N1)[C@@H](C)CC)C(N)=O (Ac-EAEKNRKL[Cha]DII-NH2; lactam 1-4) | 8.26 |
| CCCC[C@H](NC(=O)[C@H](CC(C)C)NC(=O)[C@H](CCCCN)NC(=O)[C@H](CCCN=C(N)N)NC(=O)[C@H](CC(N)=O)NC(=O)[C@@H]1CCCCNC(=O)CC[C@H](NC(C)=O)C(=O)N[C@H](C)C(=O)N[C@@H](Cc2ccccc2)C(=O)N1)C(=O)N[C@@H](CCC(=O)O)C(=O)N[C@H](C(=O)N[C@H](C(N)=O)[C@@H](C)CC)[C@@H](C)CC | < 6.00 |
| CC[C@H](C)[C@H](NC(=O)[C@@H](NC(=O)[C@H](CC(=O)O)NC(=O)[C@H](CC1CCCCC1)NC(=O)[C@H](CC(C)C)NC(=O)[C@H](CCCCN)NC(=O)[C@H](CCCNC(=N)N)NC(=O)[C@H](CC(C)C)NC(=O)[C@@H]1CCCCNC(=O)CC[C@H](NC(C)=O)C(=O)N[C@H](C)C(=O)N[C@@H](CCC(=O)O)C(=O)N1)[C@@H](C)CC)C(N)=O | 8.51 |
